CHRM4 agonist: agonists of human muscarinic M4 receptor (CHRM4); P08173; CHO-K1 hM4/Gqi5, Fluo-8 calcium fluorescence; vehicle 0%, full acetylcholine response 100%; activation, % at 3 µM; hit rate 0.14% among 360,000;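 active = activation above the run mean over all test wells plus 3 SD, cut at about 32% in these data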;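 also: peak over basal fluorescence ratio per well then scaled between controls; 0% = DMSO wells and 100% = acetylcholine at EC100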
Target sequence (P08173 whole entry, looked up): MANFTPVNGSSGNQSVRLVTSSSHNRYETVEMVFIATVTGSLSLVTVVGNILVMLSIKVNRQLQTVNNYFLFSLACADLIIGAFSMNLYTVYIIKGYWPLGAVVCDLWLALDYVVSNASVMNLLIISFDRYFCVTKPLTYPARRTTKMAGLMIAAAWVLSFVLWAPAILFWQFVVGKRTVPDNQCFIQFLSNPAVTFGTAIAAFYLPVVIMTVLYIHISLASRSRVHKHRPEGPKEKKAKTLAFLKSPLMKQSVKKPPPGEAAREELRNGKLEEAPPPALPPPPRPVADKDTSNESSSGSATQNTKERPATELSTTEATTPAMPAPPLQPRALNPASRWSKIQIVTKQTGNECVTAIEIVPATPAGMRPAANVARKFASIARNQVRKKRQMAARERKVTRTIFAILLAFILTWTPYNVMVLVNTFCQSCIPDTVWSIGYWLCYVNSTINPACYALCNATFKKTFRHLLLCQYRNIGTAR
M5 ag: CHRM5 agonism in calcium assay; P08912; hit rate 0.19% among 360,000; AID 624037; activation, % at 3 µM; CHO-K1 hM5 cells, Fluo-8 calcium fluorescence; 0% DMSO wells, 100% maximal acetylcholine response;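 active = activation above the run's mean over test compounds plus 3 SD, cut at about 23% in these data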;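 also: signal is peak over basal fluorescence ratio across the kinetic read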
M5 PAM: positive allosteric modulators of human muscarinic M5 receptor | CHO-K1 hM5, Fluo-8 calcium, ACh EC20 PAM; 0% = ACh EC20, 100% = ACh EC100 | activation, % at 3 µM | AID 624038 | hit rate 0.3% among 360,000 | P08912;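 active = activation above the run cutoff, the mean activation of all test compounds plus 3 SD, cut at about 18% in these data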
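system = human M5 receptor in CHO-K1 cells | compound = one concentration, 3 µM final (nominal) | schedule = Post-acetylcholine fluorescence recording 140 s | signal = Fluo-8 calcium dye fluorescence, kinetic read | benchmarks = low control EC20 acetylcholine (0%), high control EC100 acetylcholine (100%) | repeats = singlicate, one well per test compound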
CHRM4 antagonist: blocks acetylcholine activation of human M4 receptor; hit rate 0.73% among 360,000; AID 624125; CHO-hM4 cells, ACh EC80, Fluo-8 calcium fluorescence; P08173; inhibition, % at 3 µM;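 active = inhibition above its plate's cutoff, the mean inhibition of sample wells plus 3 SD, cut at about 27% in these data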;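 also: 0% = acetylcholine EC80 with DMSO and 100% = DMSO without agonist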
CHRM5 antagonist: antagonists of human muscarinic M5 receptor (CHRM5); P08912; CHO-hM5 cells, Fluo-8 calcium fluorescence, ACh EC80; inhibition, % at 3 µM; hit rate 0.59% among 360,000;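 active = inhibition above a per-plate cutoff, the mean of that plate's test compounds plus 3 SD, cut at about 27% in these data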;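 also: 0% = acetylcholine EC80 with DMSO and 100% = DMSO without agonist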
CHRM4 PAM: potentiates acetylcholine response at human M4 receptor; CHO-K1 hM4/Gqi5, Fluo-8 calcium fluorescence, ACh EC20; 0% = ACh EC20, 100% = maximal ACh; hit rate 0.4% among 360,000; AID 624126; activation, % at 3 µM;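 active = activation above its plate's cutoff, the mean activation of sample wells plus 3 SD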
* hit, by the source's call; + = active, no number. An excerpt weighted towards active compounds, which were near 1.8% of everything screened.

SMILES | CHRM4 agonist | M5 ag | M5 PAM | CHRM4 antagonist | CHRM5 antagonist | CHRM4 PAM
Cc1c(Cl)cccc1NC(=O)CNc1cccc(C(F)(F)F)c1 | 3 | -1 | -3 | -16 | -6 | -2
CCC(c1nnnn1Cc1ccc(F)cc1)N1CCN(C)CC1 (stereo not given) | 2 | -14 | 9 | -16 | 2 | 24*
CCOC(=O)c1cnc(SCCc2ccccc2)nc1N | -3 | -5 | 3 | 2 | -7 | 35*
COc1cc(OC)cc(-c2c(C#Cc3ccsc3)c3cc(-c4ccc(OC)nc4)ccc3n2C)c1 | 0 | 3 | 5 | 5 | 7 | 7
O=C(C[n+]1cc(-c2ccc(Cl)c(Cl)c2)n2c1CCC2)N1c2ccccc2Sc2ccccc21 | 0 | -8 | -19 | 98* | 100* | -17
COc1ccc(N2CCN(S(=O)(=O)c3ccc4c(c3)CC(C)N4C(=O)C3CC3)CC2)cc1 (stereo not given) | 0 | -3 | -13 | 8 | 27* | -6
CCCc1ncc(C(O)(c2ccccc2)c2ccccc2)n1C | 2 | -11 | -20 | 62* | 59* | -18
Cc1noc(C)c1COc1ccccc1C(=O)NCc1ccccc1Cl | 6 | 0 | -38 | -7 | 99* | 1
CCCCCCCCCCCCN1[C@@H](CC(=O)OC)c2cc(F)cc(F)c2S1(=O)=O | 1 | 1 | 6 | -4 | 1 | 26*
N=C1/C(=C\c2coc3ccc(O)cc3c2=O)C(=O)N=C2SC=CN12 | 50* | 65* | -29 | 23 | 26 | -34
Fc1cccc(F)c1-n1c(CN2CCCC2)csc1=S | 21 | -7 | 1 | 68* | 2 | 9
CN1CCC2(CC1)N=C(c1ccc(F)cc1)C(=S)N2C(=O)c1ccccc1 | 2 | -8 | -19 | -1 | 40* | 6
O=C(NCc1ccco1)c1ccc2sc([C@H]3C[C@H](O)[C@@H](CO)O3)nc2c1 | 1 | 2 | -4 | 3 | 5 | -2
O=C(NC1CC2CCC(C1)N2C(=O)NCc1ccccc1)C1CC1 (stereo not given) | 1 | -6 | 2 | 30* | -3 | -16
CNc1ccc(C2(O)C(=O)c3ccccc3C2=O)cc1 | 0 | 0 | -2 | 5 | 6 | -2
CC(=O)OCC(=O)[C@@]1(O)CC[C@H]2[C@@H]3CCC4=CC(=O)C=C[C@]4(C)[C@H]3[C@@H](O)C[C@@]21C | 1 | 2 | 2 | -1 | -4 | 3
Cc1ccc(S(=O)(=O)n2nnc3ccccc32)c(C)c1C | 2 | -1 | 6 | -2 | -3 | 24*
CCn1c(SCC(=O)O)nnc1-c1ccccc1OC | 1 | 4 | -3 | -3 | 7 | 1
CC(C)Cn1c(N)c(C(=O)COC(=O)CC23CC4CC(CC(C4)C2)C3)c(=O)n(C)c1=O | 2 | 4 | -13 | 37* | 19 | -7
COCCCNC1=C(C#N)C(=O)NC2(CCCC2)S1 | 1 | -1 | 1 | -9 | 1 | 0
CC(=O)Nc1ccccc1OCCCN1CCC(C(O)(c2ccccc2)c2ccccc2)CC1 | 3 | -5 | -21 | 7 | -2 | -11
CN1CCN(c2ncccc2S(=O)(=O)N2CCCCC2)CC1 | 0 | -11 | -15 | 69* | 99* | -14
Oc1ccc(Cl)cc1/C=N/c1nccs1 | 1 | -2 | -1 | 7 | -4 | 4
CN1C(=O)c2cccc(NC(=O)C3CCCCC3)c2C1=O | 0 | -2 | 3 | -11 | -4 | 19*
CC(C)(C)N(Cc1ccccc1)C(=O)c1ccc(Br)o1 | -2 | -9 | 0 | -4 | 2 | 1
SMILES | CHRM4 agonist | M5 ag | M5 PAM | CHRM4 antagonist | CHRM5 antagonist | CHRM4 PAM
CN(C)S(=O)(=O)c1cccc(NC(=O)c2ccccc2OCc2ccc(F)cc2)c1 | 11 | 2 | -4 | -27 | 5 | -8
COc1ccc(N2CCN(CC(=O)NC(C)c3ccccc3)CC2)cc1 (stereo not given) | 0 | -1 | 8 | -3 | 4 | 2
CCOc1cc(-c2nc3ccccn3c2NCC2CCCO2)ccc1O (stereo not given) | 22 | 5 | -17 | 30* | 24 | -25
O=C(NCc1ccco1)c1ccccc1-c1ccccc1 | -1 | -4 | 9 | -2 | -9 | 3
COc1cccc(N2CCN(CC(=O)Nc3ccccc3C(=O)NCCc3ccccc3)CC2)c1 | 18 | -4 | -22 | 18 | 28* | -4
COc1cccc(C2CC(c3ccccc3)=NN2S(=O)(=O)c2ccc(C)cc2)c1OC (stereo not given) | 1 | 5 | 27* | 2 | 3 | -6
O=C1CC[C@@H](OCc2ccccc2)CCN1CC[C@H](Sc1ccccc1)c1ccccc1 | -1 | -5 | -2 | 0 | 9 | 0
CCOC(=O)Cn1cc(C(=O)C(=O)N2CCOCC2)c2ccccc21 | 1 | -2 | 5 | 1 | 11 | 10
CCOC(=O)c1c(NC(=O)COC(=O)c2ccc(Cl)nc2)sc(C(=O)N(C)C)c1C | 5 | 7 | -3 | -12 | 4 | 8
CC(C)CC(NC(=O)c1ccc(Cl)cc1Cl)C(=O)O (stereo not given) | 3 | 0 | 19* | -2 | -11 | 13
CCOc1cc(/C=C/C(=O)c2ccc(OC)c(CN3CCOCC3)c2)cc(Br)c1O | 33* | 10 | -6 | 0 | 5 | -14
CCOC(=O)CSc1nc(N)nc(C)c1Cl | 2 | -10 | -19 | 7 | 27* | -7
COc1ccc(CC2(CO)CCN(C(C)Cc3ccc(Cl)cc3)CC2)cc1 (stereo not given) | 5 | -3 | -2 | 13 | 3 | -20
CCCCn1c(Cc2ccccc2)n[nH]c1=S | 0 | -7 | -19 | 83* | 39* | -28
CCCCNC(=O)C(NC(=O)c1ccccc1)C(=O)c1ccccc1 (stereo not given) | 2 | 0 | 5 | -5 | -3 | 6
O=C(Oc1cccc2cccnc12)c1ccc(N2C(=O)C3C4CCC(C4)C3C2=O)cc1 (stereo not given) | 1 | 2 | 7 | 10 | 2 | 26*
Nc1nonc1N/N=C\c1ccccc1 | 1 | 0 | 2 | 27* | 7 | 11
